Laboratory results published in ChEMBL document CHEMBL2331269, “Design and synthesis of amphiphilic xanthone-based, membrane-targeting antimicrobials with improved membrane selectivity” (J Med Chem, 2013).
Values after ≈ are worked out from the molar mass of the structure shown. Active and inactive are the calls of the source. No cut-off for these calls is given here.

Tests used:
Klebsiella pneumoniae = assay: Antibacterial activity against Klebsiella pneumoniae ATCC 10031 after 20 to 22 hrs by CLSI broth macro-dilution method; type: functional
Staphylococcus aureus [1] = assay: Antibacterial activity against Staphylococcus aureus ATCC 29213 after 20 to 22 hrs by CLSI broth macro-dilution method; type: functional
[2] = Hemolytic activity against rabbit erythrocytes after 60 mins by spectrophotometric analysis; type: ADME, cell-based, Oryctolagus cuniculus, Erythrocyte
[3] = Partition coefficient, log P of the compound by HPLC analysis; type: physicochemical; settings: octanol/water
Method in brief: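 Partition coefficient measured by HPLC following OECD guidelines for the testing of chemicals.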

[4] = Selectivity ratio of HC50 for rabbit erythrocyte to MIC99 for Staphylococcus aureus ATCC 29213; type: functional
Pseudomonas aeruginosa = assay: Antibacterial activity against Pseudomonas aeruginosa ATCC 27853 after 20 to 22 hrs by CLSI broth macro-dilution method; type: functional
[5] = Selectivity ratio of HC50 for rabbit erythrocyte to MIC99 for methicillin-resistant Staphylococcus aureus clinical isolate DM21455; type: functional
Staphylococcus aureus [6] = assay: Antibacterial activity against methicillin-resistant Staphylococcus aureus clinical isolate DM21455 after 20 to 22 hrs by CLSI broth macro-dilution method; type: functional
[7] = Dissociation constant, pKa of the compound; type: physicochemical
Staphylococcus aureus [8] = assay: Antimicrobial activity against in Staphylococcus aureus assessed as disruption of bacterial membrane at 10 uM by fluorescence microscopy; type: functional, organism-based
Method in brief: (§1)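 S. aureus DM4001 treated with 10 μM agent and incubated with the membrane-impermeant nucleic-acid dye SYTOX Green. Permeabilization was read as increased fluorescence intensity and confirmed by fluorescence microscopy counting green-stained cells.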

Staphylococcus aureus [9] = assay: Antimicrobial activity against Staphylococcus aureus assessed as disruption of bacterial membrane at 10 uM by SYTOX green uptake assay; type: functional, organism-based; method in brief: as §1
Staphylococcus aureus [10] = assay: Antibacterial activity against methicillin-resistant Staphylococcus aureus ATCC […] after 20 to 22 hrs by CLSI broth macro-dilution method; type: functional
Staphylococcus aureus [11] = assay: Antibacterial activity against methicillin-resistant Staphylococcus aureus DM09808R obtained from eye isolate after 20 to 22 hrs by CLSI broth macro-dilution method; type: functional
Staphylococcus aureus [12] = assay: Antibacterial activity against methicillin-resistant Staphylococcus aureus DM21595 obtained from wound isolate after 20 to 22 hrs by CLSI broth macro-dilution method; type: functional
Staphylococcus aureus [13] = assay: Antibacterial activity against methicillin-resistant Staphylococcus aureus DM21595 assessed as log reduction in CFU at 0.5 X MIC to 4 X MIC after 24 hrs by surface-spread plate method relative to control; type: functional
Staphylococcus aureus [14] = assay: Antibacterial activity against methicillin-resistant Staphylococcus aureus DM21455 assessed as log reduction in CFU at 0.5 X MIC to 4 X MIC after 24 hrs by surface-spread plate method relative to control; type: functional
Staphylococcus aureus [15] = assay: Antibacterial activity against methicillin-resistant Staphylococcus aureus ATCC 700699 assessed as log reduction in CFU at 0.5 X MIC to 4 X MIC after 24 hrs by surface-spread plate method relative to control; type: functional
[16] = Toxicity against New Zealand White rabbit corneal epithelium assessed as effect on wound closure at 50 ug/ml by Slit lamp photography relative to control; type: tissue-based, Oryctolagus cuniculus, Cornea; settings: in vivo
Method in brief: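 A 5 mm corneal epithelial abrasion was made with a sterile trephine and the epithelium removed with a mini blade. Eyes were treated with saline, vancomycin 50 μg/mL, or agent 50 μg/mL. Wound closure was tracked over time from fluorescein-stained photographs of defect size.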

Staphylococcus aureus [17] = assay: Antibacterial activity against methicillin-resistant Staphylococcus aureus DR42412 obtained from sputum isolate after 20 to 22 hrs by CLSI broth macro-dilution method; type: functional
Staphylococcus aureus [18] = assay: Antibacterial activity against methicillin-resistant Staphylococcus aureus DM09808R assessed as log reduction in CFU at 0.5 X MIC to 4 X MIC after 24 hrs by surface-spread plate method relative to control; type: functional
Staphylococcus aureus [19] = assay: Antibacterial activity against methicillin-resistant Staphylococcus aureus DM42412 assessed as log reduction in CFU at 0.5 X MIC to 4 X MIC after 24 hrs by surface-spread plate method relative to control; type: functional
Staphylococcus aureus [20] = assay: Antibacterial activity against methicillin-resistant Staphylococcus aureus DM21455 assessed as log reduction in CFU at 0.5 X MIC to 4 X MIC after 8 hrs by surface-spread plate method relative to control; type: functional, organism-based
Staphylococcus aureus [21] = assay: Antibacterial activity against methicillin-resistant Staphylococcus aureus DM09808R assessed as log reduction in CFU at 0.5 X MIC to 4 X MIC after 8 hrs by surface-spread plate method relative to control; type: functional, organism-based
Staphylococcus aureus [22] = assay: Antibacterial activity against methicillin-resistant Staphylococcus aureus ATCC 700699 assessed as log reduction in CFU at 0.5 X MIC to 4 X MIC after 8 hrs by surface-spread plate method relative to control relative to control; type: functional, organism-based
Staphylococcus aureus [23] = assay: Antibacterial activity against methicillin-resistant Staphylococcus aureus DM21595 assessed as log reduction in CFU at 0.5 X MIC to 4 X MIC after 8 hrs by surface-spread plate method relative to control; type: functional, organism-based
Staphylococcus aureus [24] = assay: Antibacterial activity against methicillin-resistant Staphylococcus aureus DM42412 assessed as log reduction in CFU at 0.5 X MIC to 4 X MIC after 8 hrs by surface-spread plate method relative to control; type: functional, organism-based

| SMILES | MIC99 (Staphylococcus aureus [1]) | HC50 at 1 h [2] | logP ([3]; read-out: logP) | Selectivity ratio [4] | Selectivity ratio [5] | MIC99 (Staphylococcus aureus [6]) | pKa [7] | other results |
| --- | --- | --- | --- | --- | --- | --- | --- | --- |
| COc1c(O)cc2oc3cc(O)c(CC=C(C)C)c(O)c3c(=O)c2c1CC=C(C)C [MANGOSTIN] | 1.56 µg/mL (≈ 3.8 µM) | 9 µM | 6.75 | 5.77 | 5.77 | 1.56 µg/mL (≈ 3.8 µM) | – | MIC (Klebsiella pneumoniae): > 200 µg/mL; MIC (Pseudomonas aeruginosa): > 200 µg/mL |
| COc1c(OCCCCN2CCCC2)cc2oc3cc(OCCCCN4CCCC4)c(CC=C(C)C)c(O)c3c(=O)c2c1CC=C(C)C | 1.56 µg/mL (≈ 2.36 µM) | 25 µM | 6.63 | 16 | 16 | 1.56 µg/mL (≈ 2.36 µM) | 11.3 | – |
| COc1c(OCCCCBr)cc2oc3cc(OCCCCBr)c(CC=C(C)C)c(O)c3c(=O)c2c1CC=C(C)C | > 200 µg/mL | > 200 µM | – | – | – | > 200 µg/mL | – | Activity (Staphylococcus aureus [8]): inactive; Activity (Staphylococcus aureus [9]): inactive |
| CN[C@H](CC(C)C)C(=O)N[C@H]1C(=O)N[C@@H](CC(N)=O)C(=O)N[C@H]2C(=O)N[C@H]3C(=O)N[C@H](C(=O)N[C@H](C(=O)O)c4cc(O)cc(O)c4-c4cc3ccc4O)[C@H](O)c3ccc(c(Cl)c3)Oc3cc2cc(c3O[C@@H]2O[C@H](CO)[C@@H](O)[C@H](O)[C@H]2O[C@H]2C[C@](C)(N)[C@H](O)[C@H](C)O2)Oc2ccc(cc2Cl)[C@H]1O [VANCOMYCIN] | – | – | – | – | – | 0.78 µg/mL (≈ 0.538 µM) | – | MIC (Staphylococcus aureus [10]): 6.25 µg/mL (≈ 4.31 µM); MIC (Staphylococcus aureus [11]): 0.39 µg/mL (≈ 0.269 µM); MIC (Staphylococcus aureus [12]): 0.39 µg/mL (≈ 0.269 µM); FC (Staphylococcus aureus [13]): 3; FC (Staphylococcus aureus [14]): 3; FC (Staphylococcus aureus [15]): 3; Activity [16]: Non-toxic; MIC (Staphylococcus aureus [17]): 0.78 µg/mL (≈ 0.538 µM); FC (Staphylococcus aureus [18]): 3; FC (Staphylococcus aureus [19]): 3 |
| CCCCCCCCCC(=O)N[C@@H](Cc1c[nH]c2ccccc12)C(=O)N[C@H](CC(N)=O)C(=O)N[C@@H](CC(=O)O)C(=O)N[C@@H]1C(=O)NCC(=O)N[C@@H](CCCN)C(=O)N[C@@H](CC(=O)O)C(=O)N[C@H](C)C(=O)N[C@@H](CC(=O)O)C(=O)NCC(=O)N[C@H](CO)C(=O)N[C@@H]([C@H](C)CC(=O)O)C(=O)N[C@@H](CC(=O)c2ccccc2N)C(=O)O[C@@H]1C | – | – | – | – | – | 0.78 µg/mL (≈ 0.481 µM) | – | MIC (Staphylococcus aureus [10]): 0.78 µg/mL (≈ 0.481 µM); MIC (Staphylococcus aureus [11]): 0.195 µg/mL (≈ 0.12 µM); MIC (Staphylococcus aureus [12]): 0.78 µg/mL (≈ 0.481 µM); Activity (Staphylococcus aureus [20]): inactive; Activity (Staphylococcus aureus [21]): inactive; Activity (Staphylococcus aureus [22]): inactive; MIC (Staphylococcus aureus [17]): 0.195 µg/mL (≈ 0.12 µM); Activity (Staphylococcus aureus [23]): inactive; Activity (Staphylococcus aureus [24]): inactive |
| COc1c(OCCCCN2CCCCC2)cc2oc3cc(OCCCCN4CCCCC4)c(CC=C(C)C)c(O)c3c(=O)c2c1CC=C(C)C | 0.78 µg/mL (≈ 1.13 µM) | 19.3 µM | 6.93 | 24.7 | 12.3 | 1.56 µg/mL (≈ 2.26 µM) | 11.2 | – |
| CCN(CC)CCCOc1cc2oc3cc(OCCCN(CC)CC)c(OC)c(CC=C(C)C)c3c(=O)c2c(O)c1CC=C(C)C | 0.78 µg/mL (≈ 1.22 µM) | 16.3 µM | 6.27 | 20.9 | 41.7 | 0.39 µg/mL (≈ 0.612 µM) | 11 | – |
| COc1c(OCCCCn2cccn2)cc2oc3cc(OCCCCn4cccn4)c(CC=C(C)C)c(O)c3c(=O)c2c1CC=C(C)C | > 200 µg/mL | > 200 µM | – | – | – | > 200 µg/mL | 2.52 | logP [3]: 9.28 |
| CCN(CC)CCCCCCOc1cc2oc3cc(OCCCCCCN(CC)CC)c(OC)c(CC=C(C)C)c3c(=O)c2c(O)c1CC=C(C)C | 1.56 µg/mL (≈ 2.16 µM) | 26.5 µM | 8.39 | 17 | 17 | 1.56 µg/mL (≈ 2.16 µM) | 11 | – |
| CCN(CC)CCCCCOc1cc2oc3cc(OCCCCCN(CC)CC)c(OC)c(CC=C(C)C)c3c(=O)c2c(O)c1CC=C(C)C | 1.56 µg/mL (≈ 2.25 µM) | 14 µM | 7.55 | 9 | 18 | 0.78 µg/mL (≈ 1.13 µM) | 11 | – |
| COc1c(OCCCCn2cncn2)cc2oc3cc(OCCCCn4cncn4)c(CC=C(C)C)c(O)c3c(=O)c2c1CC=C(C)C | > 200 µg/mL | > 200 µM | – | – | – | > 200 µg/mL | 2.2 | logP [3]: 11.08 |
| COc1c(OCCCCN2CCOCC2)cc2oc3cc(OCCCCN4CCOCC4)c(CC=C(C)C)c(O)c3c(=O)c2c1CC=C(C)C | > 200 µg/mL | > 200 µM | 5.42 | – | – | > 200 µg/mL | 8.36 | – |
